The compounds below were run against T1, OR2W1 (Homo sapiens) (UniProt Q9Y3N9). Settings: stereoisomer not certain.
T1 sequence (whole entry): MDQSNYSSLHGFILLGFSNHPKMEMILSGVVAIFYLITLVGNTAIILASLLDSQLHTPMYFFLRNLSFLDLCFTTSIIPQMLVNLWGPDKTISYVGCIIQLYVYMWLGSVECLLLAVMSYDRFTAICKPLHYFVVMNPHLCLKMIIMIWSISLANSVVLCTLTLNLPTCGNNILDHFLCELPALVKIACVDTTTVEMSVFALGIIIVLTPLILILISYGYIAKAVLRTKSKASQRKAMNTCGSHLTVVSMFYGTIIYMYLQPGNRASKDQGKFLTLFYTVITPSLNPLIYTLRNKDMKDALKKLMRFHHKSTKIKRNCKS
How it was run: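 Each receptor–molecule pair is labelled responsive or non-responsive (inactive) according to whether the original authors judged the measured signal statistically different from baseline. The data were taken from the main text and supplementary material of published papers and checked for typos and inconsistencies. Assay methods differed by source, with transient luciferase assays in mammalian cell lines being common.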

Odorant receptor agonist call, inactive:
C=CCOC(=O)CCCCCC
CCCCCCCCC=CC=O
CCC(C)c1nccnc1OC (centres undefined)
CC(=O)Oc1ccccc1
CCC(=O)O
COc1cccc(OC)c1O
CC12CCC(CC1=O)C2(C)C (centres undefined)
CCC=O
C=C1CCC2CC1C2(C)C (centres undefined)
CCC(C(=O)O)c1ccccc1 (centres undefined)
CCc1ccc(O)c(OC)c1
Cc1occc1S
CC1=CCC2CC1C2(C)C (centres undefined)
CSC
CCC=CCC=O
C=CC(=O)CC=CCC
C=CCSC
CC(=O)O
CCCCCCCCC1CCC(=O)O1 (centres undefined)
c1ccccc1
CCCCCOC(=O)CCCCC
CC(C)CO
CCCCOC(=O)C(C)OC(=O)CCC (centres undefined)
O=C(O)CCc1ccccc1
CCOC(C)=O
Cc1occc(=O)c1O
CCC(C)C(=O)OC (centres undefined)
CCCCC(=O)C(C)=O
CCCC(=O)C(C)CC (centres undefined)
COc1ccc2ccc(=O)oc2c1

Odorant receptor agonist call, active:
CCCCCCCO
CCCCCCCCO
CCCCCCCCCCO
O=C1CCOc2ccccc21

From the M2OR odorant receptor database
